This note sets out measurements from PubChem BioAssay.

Assay [1] in a line: reducers of endogenous Her2 protein level, primary screen, SKBR3 breast tumor cells, AlphaScreen, ATP viability (AID 461).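 For Her2 level: lower value means less Her2 protein in the cells.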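 For viability: percent of carrier control wells set as 100% viability.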 Particulars: 18-24 h, measured here: SKBR3 viability, ATP luminescence, at 10 µM. In general terms: In Alpha technology, singlet oxygen from a donor bead excites a nearby acceptor bead.
The target of assay [2] is Receptor tyrosine-protein kinase erbB-2 (Homo sapiens) (UniProt P04626). Described as above. Particulars: 18-24 h, at 10 µM, stronger effect = lower value.
Sequence of Receptor tyrosine-protein kinase erbB-2 (Homo sapiens) (P04626 whole entry, looked up): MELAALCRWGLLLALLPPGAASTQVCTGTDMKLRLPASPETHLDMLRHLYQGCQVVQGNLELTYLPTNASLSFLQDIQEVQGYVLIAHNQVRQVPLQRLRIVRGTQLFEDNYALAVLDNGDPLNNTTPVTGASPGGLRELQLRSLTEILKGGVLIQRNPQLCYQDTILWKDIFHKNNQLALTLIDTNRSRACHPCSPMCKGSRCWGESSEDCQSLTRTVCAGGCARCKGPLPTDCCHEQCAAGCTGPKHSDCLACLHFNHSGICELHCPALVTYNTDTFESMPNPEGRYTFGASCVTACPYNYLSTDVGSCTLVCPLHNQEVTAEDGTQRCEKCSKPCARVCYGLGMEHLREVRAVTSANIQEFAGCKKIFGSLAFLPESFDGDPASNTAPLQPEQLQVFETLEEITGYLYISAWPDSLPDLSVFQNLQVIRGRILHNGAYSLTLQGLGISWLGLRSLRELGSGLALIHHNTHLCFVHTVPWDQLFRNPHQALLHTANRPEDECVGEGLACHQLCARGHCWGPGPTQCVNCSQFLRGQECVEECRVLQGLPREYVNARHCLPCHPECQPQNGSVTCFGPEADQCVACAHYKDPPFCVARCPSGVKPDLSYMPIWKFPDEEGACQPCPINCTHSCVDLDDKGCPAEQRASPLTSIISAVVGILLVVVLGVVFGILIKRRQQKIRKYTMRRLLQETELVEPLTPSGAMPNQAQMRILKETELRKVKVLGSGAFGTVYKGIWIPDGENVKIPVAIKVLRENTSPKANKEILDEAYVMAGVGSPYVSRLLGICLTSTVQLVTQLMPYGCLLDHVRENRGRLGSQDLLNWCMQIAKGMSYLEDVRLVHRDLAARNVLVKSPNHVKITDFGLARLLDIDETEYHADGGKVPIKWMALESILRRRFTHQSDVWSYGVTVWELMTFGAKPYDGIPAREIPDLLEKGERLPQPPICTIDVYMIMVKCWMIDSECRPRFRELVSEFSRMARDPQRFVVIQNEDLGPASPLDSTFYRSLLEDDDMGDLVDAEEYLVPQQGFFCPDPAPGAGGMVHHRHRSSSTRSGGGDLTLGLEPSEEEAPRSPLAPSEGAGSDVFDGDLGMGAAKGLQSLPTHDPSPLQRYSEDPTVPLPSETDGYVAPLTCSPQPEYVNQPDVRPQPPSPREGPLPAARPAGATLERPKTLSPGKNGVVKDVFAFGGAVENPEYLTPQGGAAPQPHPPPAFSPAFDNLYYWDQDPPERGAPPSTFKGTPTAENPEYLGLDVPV
A short description of assay [3]: SK-BR-3 cell growth inhibitors, pilot screen, 24 h, human (AID 572;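 active = viability at or below 10% of carrier control in both of two separate runs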;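 note: compound exposure lasted between 18 and 24 h rather than exactly 24 h; 100% = carrier-treated control wells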). The note with it: SK-BR-3 viability, CellTiter-Glo luminescence, at 10 µM, stronger effect = lower value. (ATP-based viability assays read luminescence as a measure of living cells.)
A short description of assay [4]: HUVEC growth inhibition – cell-based, human, primary screen (AID 575;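 active = viability at or below 30% in both replicate assays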;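 note: 100% = median of untreated cell wells with 0.1% DMSO on each plate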). The note with it: HUVEC proliferation, CellTiter-Glo luminescence, 72 h; at 10 µM; stronger effect = lower value. An outline of the steps:
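Assay system: Primary human umbilical vein endothelial cells | Quantity: 1250 cells per well | Medium: Supplemented EBM, 2% fetal bovine serum | Detection: CellTiter-Glo luminescence measuring cellular ATP | Read-out: % viability vs DMSO wells | Plate: Collagen-coated 384-well format | Times: 72 h exposure, 37 °C, 5% CO2, 30 min RT equilibration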

Assay [5] in a line: growth inhibitors of H69AR lung tumor, primary screen, human, duplicate replicates (AID 580;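 active = viability at or under a set limit in both replicates, limit being median viability minus 3 SD, cut at about 48% in these data, passing the limit was not always enough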;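 note: 100% = mean luminescence of untreated wells and 0% = no signal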). Particulars: H69AR lung tumor cells viability, ATP luminescence, 72 h; at 10 µM; stronger effect = lower value.
Assay [6] can be described thus: reversal of MRP1-mediated doxorubicin resistance, pilot screen, H69AR cells, doxorubicin co-treatment (AID 601;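 active = viability loss from added drug above about 55%, and viability with drug at most 40%, in both replicates, limit read from the data, passing the limit was not always enough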). The note with it: CellTiter-Glo, 72 h, at 10 µM; for differential viability (reversal): stronger effect = higher value.
Assay [7] in a line: 384-well plate pilot, post-Golgi transport modulator project, inhibition of yeast transport mutant growth (AID 636; in the data active = inhibition above about 31%). Particulars: absorbance 615 nm, about 18 h, stronger effect = higher value.
Assay [8] in a line: growth suppression of yeast trafficking mutant, preliminary HTS, modulators of trafficking downstream of Golgi apparatus project, 1536-format plate, OD 615 nm (AID 637; in the data active = inhibition above about 30%). The note with it: yeast transport mutant growth, absorbance 615 nm, 18 h; stronger effect = higher value.
Setting [9] is: H69AR cells + 2 uM doxorubicin, measured here: viability with 2 uM doxorubicin, stronger effect = lower value.
The mark [10] stands for this setting: H69AR cells, compound alone cytotoxicity.

Calls of active or inactive are those of the source.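 Rule for the calls, unless noted: active = Her2 level under about 52% in both replicate screens, with viability over 70% of control (limit read from the data); inconclusive = Her2 under the limit in one screen only, or viability under 70%; inactive = Her2 level above the set limit.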

As usually defined, the viability is a read-out of living cells in per cent, often relative to untreated cells. The term inhibition denotes the change of the read-out against control, counted positive when it falls. On to `CNC(=O)CSc1nnc(-c2cc3c(C)nn(-c4ccccc4)c3s2)n1C`, for which the viability was 112% in assay [1]; 112% (inactive) in assay [3]; 99.2% (inactive) in assay [4]; 109% (inactive) in assay [5]; 86.9% in assay [6] (setting [9]); 109% in assay [6] (setting [10]). In assay [2], the Her2 level is 112% (inactive). Further, the differential viability (reversal) in assay [6] (H69AR cells + 2 uM doxorubicin) was 22.3% (inactive). Moreover, the figures for the inhibition in assay [7] and in assay [8] were -0.13% (inactive) and -2.54% (inactive), respectively.
Take `CCOc1ccccc1N1CCN(c2nc(N)c(C#N)c(CC#N)c2C#N)CC1`: the viability in assay [1] is 108%; in assay [3] it was 108% (inactive); in assay [4] it was 70.7% (inactive); in assay [5] it was 61.7% (inactive); in assay [6] (setting [9]) it was 84.5%; in assay [6] (setting [10]), 61.7%. In assay [2], the Her2 level was 74.5% (inactive). Also, in assay [6] (H69AR cells + 2 uM doxorubicin), the differential viability (reversal) is -22.8% (inactive). Besides, the inhibition was -4.34% (inactive) in assay [7] and 5.64% (inactive) in assay [8].
In the case of `COc1ccc(CCNC(=O)c2cc(-c3cc(C)c(C)cc3O)n[nH]2)cc1OC`, the viability in assay [1] is 93.5%; in assay [3], 93.5% (inactive); in assay [4] it was 86.6% (inactive); in assay [5], 77% (inactive); in assay [6] (setting [9]), 75.5%; in assay [6] (setting [10]) it was 77%. The Her2 level in assay [2] was 87.5% (inactive). Also, in assay [6] (H69AR cells + 2 uM doxorubicin), the differential viability (reversal) was 1.53% (inactive). For the same compound, the inhibition in assay [7] was -3.82% (inactive); in assay [8], -4% (inactive).
For `CC(C)NC(=O)CSc1nc2ccccc2n1-c1ccccc1`, the viability is 88.5% in assay [1]; 88.5% (inactive) in assay [3]; 100% (inactive) in assay [4]; 84.3% (inactive) in assay [5]; 92.4% in assay [6] (setting [9]); 84.3% in assay [6] (setting [10]). Besides, the Her2 level in assay [2] is 101% (inactive). Moreover, the differential viability (reversal) in assay [6] (H69AR cells + 2 uM doxorubicin) is -8.05% (inactive). Moreover, the values for the inhibition in assay [7] and in assay [8] were 2.86% (inactive) and -4.13% (inactive), respectively.
With `Cc1ccc(S(=O)(=O)NCC(=O)N(CC(=O)NCc2ccccc2)CC2CCCO2)cc1` (stereo not given), the viability is 110% in assay [1]; 110% (inactive) in assay [3]; 108% (inactive) in assay [4]; 104% (inactive) in assay [5]; 86.2% in assay [6] (setting [9]); 104% in assay [6] (setting [10]). Further, in assay [2], the Her2 level is 91.5% (inactive). Also, in assay [6] (H69AR cells + 2 uM doxorubicin), the differential viability (reversal) is 17.9% (inactive). The inhibition in assay [7] was -3.65% (inactive); in assay [8] it was 3.49% (inactive).
Take `Cc1ccc2cc(C#N)c(N3CCCC3)nc2c1C`: the viability in assay [1] is 77%; in assay [3], 77% (inactive); in assay [4], 91.4% (inactive); in assay [5], 74.8% (inactive); in assay [6] (setting [9]) it was 78.5%; in assay [6] (setting [10]), 74.8%. Also, the Her2 level in assay [2] was 70.5% (inactive). Moreover, the differential viability (reversal) in assay [6] (H69AR cells + 2 uM doxorubicin) is -3.67% (inactive). For the same compound, the inhibition in assay [7] is -5.27% (inactive); in assay [8] it was -2.33% (inactive).
On to `Cc1ccc(NC(=O)CSc2nnc(NC(=O)CN3CCOCC3)s2)cc1`, for which the viability is 102% in assay [1]; 102% (inactive) in assay [3]; 98% (inactive) in assay [4]; 94.1% (inactive) in assay [5]; 84.4% in assay [6] (setting [9]); 94.1% in assay [6] (setting [10]). For the same compound, the Her2 level in assay [2] was 82% (inactive). Further, the differential viability (reversal) in assay [6] (H69AR cells + 2 uM doxorubicin) is 9.71% (inactive). The inhibition in assay [7] was -5.33% (inactive); in assay [8], -2.46% (inactive).
Regarding `Cc1ccccc1-c1nc(CN2CCC(C(=O)NCCCN3CCOCC3)CC2)c(C)o1`, the viability was 86.5% in assay [1]; 86.5% (inactive) in assay [3]; 74% (inactive) in assay [4]; 97.2% (inactive) in assay [5]; 91.9% in assay [6] (setting [9]); 97.2% in assay [6] (setting [10]). The Her2 level in assay [2] is 107% (inactive). Also, the differential viability (reversal) in assay [6] (H69AR cells + 2 uM doxorubicin) is 5.29% (inactive). The inhibition in assay [7] was 1.58% (inactive); in assay [8] it was -4.29% (inactive).
On to `CC(C)(C)NCc1cc2ccccc2[nH]c1=O`, for which the viability in assay [1] was 90%; in assay [3] it was 90% (inactive); in assay [4], 99.1% (inactive); in assay [5] it was 93.2% (inactive); in assay [6] (setting [9]), 83.3%; in assay [6] (setting [10]), 93.2%. Further, in assay [2], the Her2 level is 74.5% (inactive). In addition, the differential viability (reversal) in assay [6] (H69AR cells + 2 uM doxorubicin) is 9.9% (inactive). Further, the inhibition was -9.05% (inactive) in assay [7] and -2.5% (inactive) in assay [8].
With `COC(=O)c1sc(NC(=O)c2ccoc2C)nc1C`, the viability was 110% in assay [1]; 110% (inactive) in assay [3]; 61.8% (inactive) in assay [4]; 75.3% (inactive) in assay [5]; 72.9% in assay [6] (setting [9]); 75.3% in assay [6] (setting [10]). For the same compound, the Her2 level in assay [2] was 118% (inactive). The differential viability (reversal) in assay [6] (H69AR cells + 2 uM doxorubicin) is 2.44% (inactive). Also, the inhibition in assay [7] is -3.07% (inactive); in assay [8] it was 8.06% (inactive).
With `CCOc1ccc(-n2c(=O)cc(N3CCN(c4ccccc4)CC3)[nH]c2=O)cc1`, the viability is 94% in assay [1]; 94% (inactive) in assay [3]; 96.1% (inactive) in assay [4]; 103% (inactive) in assay [5]; 95.6% in assay [6] (setting [9]); 103% in assay [6] (setting [10]). For the same compound, the Her2 level in assay [2] is 84% (inactive). In addition, the differential viability (reversal) in assay [6] (H69AR cells + 2 uM doxorubicin) is 7.43% (inactive). For the same compound, the values for the inhibition in assay [7] and in assay [8] were -6.13% (inactive) and 6.07% (inactive), respectively.
For `Cn1c(SCc2nnc3n2CCCCC3)nc2ccccc21`, the viability in assay [1] is 103%; in assay [3] it was 103% (inactive); in assay [4], 98.3% (inactive); in assay [5], 98.2% (inactive); in assay [6] (setting [9]), 94%; in assay [6] (setting [10]) it was 98.2%. For the same compound, the Her2 level in assay [2] was 98.5% (inactive). Also, the differential viability (reversal) in assay [6] (H69AR cells + 2 uM doxorubicin) is 4.2% (inactive). The inhibition in assay [7] was -6.67% (inactive); in assay [8], 2.54% (inactive).
Take `O=C(OCc1nnc(-c2ccccc2)o1)C1=COCCO1`: the viability in assay [1] was 100%; in assay [3], 100% (inactive); in assay [4], 101% (inactive); in assay [5], 92.1% (inactive); in assay [6] (setting [9]), 93%; in assay [6] (setting [10]), 92.1%. Moreover, in assay [2], the Her2 level is 94% (inactive). Further, the differential viability (reversal) in assay [6] (H69AR cells + 2 uM doxorubicin) is -0.965% (inactive). Moreover, the inhibition in assay [7] is -8.67% (inactive); in assay [8], -1.97% (inactive).
As to `Nc1nc(N)nc(-c2ccccc2)n1`, the viability in assay [1] was 97.5%; in assay [3], 97.5% (inactive); in assay [4], 107% (inactive); in assay [5] it was 99.8% (inactive); in assay [6] (setting [9]), 95.4%; in assay [6] (setting [10]), 99.8%. In assay [2], the Her2 level was 106% (inactive). The differential viability (reversal) in assay [6] (H69AR cells + 2 uM doxorubicin) is 4.35% (inactive). Besides, the inhibition in assay [7] is -1.05% (inactive); in assay [8] it was -0.16% (inactive).
As for `COc1ccccc1Nc1nc2ccccc2[nH]1`, the viability was 92% in assay [1]; 92% (inactive) in assay [3]; 86.3% (inactive) in assay [4]; 72.8% (inactive) in assay [5]; 83.4% in assay [6] (setting [9]); 72.8% in assay [6] (setting [10]). Further, the Her2 level in assay [2] was 93.5% (inactive). For the same compound, in assay [6] (H69AR cells + 2 uM doxorubicin), the differential viability (reversal) was -10.6% (inactive). Besides, the inhibition was -9.07% (inactive) in assay [7] and -7.94% (inactive) in assay [8].
As for `CC(C)(C)OC(=O)N1CCC(C(=O)N[C@H](Cc2ccccc2)C(=O)O)CC1`, the viability is 101% in assay [1]; 101% (inactive) in assay [3]; 108% (inactive) in assay [4]; 98.2% (inactive) in assay [5]; 95.1% in assay [6] (setting [9]); 98.2% in assay [6] (setting [10]). For the same compound, in assay [2], the Her2 level is 93.5% (inactive). The differential viability (reversal) in assay [6] (H69AR cells + 2 uM doxorubicin) was 3.02% (inactive). For the same compound, the inhibition in assay [7] is -10.4% (inactive); in assay [8], 3.5% (inactive).
